GRK2 inh: compounds blocking aptamer binding on GRK2 – biochemical, human GRK2, bead flow cytometry, HTS, primary screen; Beta-adrenergic receptor kinase 1 (Homo sapiens), P25098; FAM-aptamer displacement from GRK2; inhibition of aptamer binding, % at 10 µM; 0.59% of 330,000 active;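 active means inhibition of aptamer binding above 40%, roughly 3 SD of noise, on plates passing a quality check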;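 further: median bead fluorescence of bound FAM aptamer so fluorescent compounds give negative values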
LMPTP block: LMPTP phosphatase inhibitors, primary screen, biochemical, fluorescence intensity, uHTS; 0.22% of 360,000 active; inhibition, % at 20 µM; AID 651560, 2012; recombinant LMPTP-A, OMFP fluorogenic substrate; Low molecular weight phosphotyrosine protein phosphatase (Homo sapiens), P24666;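 active means compounds that cut the enzyme signal by at least half of the control window in the single-dose screen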;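 further: plate controls were DMSO wells with enzyme plus substrate for no effect and substrate without enzyme for full effect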
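material = LMPTP-A | quantity = 0.625 nM enzyme | reagent = OMFP substrate, 400 µM final | buffer or medium = Bis-Tris pH 6.0, DTT, detergent | detection = endpoint fluorescence intensity from OMFP dephosphorylation | dosing = single 20 µM dose | read-out basis = % inhibition relative to no-enzyme and uninhibited control wells | control set = no-enzyme and uninhibited controls | timing = 50 min at room temperature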
STEP block: STEP phosphatase inhibitors, primary screen, biochemical, fluorescence intensity, uHTS. Tyrosine-protein phosphatase non-receptor type 5 (Homo sapiens), P54829. recombinant STEP, OMFP fluorogenic substrate. inhibition, % at 20 µM. 0.25% of 360,000 active. AID 588621, 2011;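 active means inhibition at 20 µM, scaled per plate between control wells, above about 37%, limit read from the data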;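 further: 0% = DMSO with enzyme and substrate and 100% = substrate only without enzyme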
Target sequence (P54829 whole entry, looked up): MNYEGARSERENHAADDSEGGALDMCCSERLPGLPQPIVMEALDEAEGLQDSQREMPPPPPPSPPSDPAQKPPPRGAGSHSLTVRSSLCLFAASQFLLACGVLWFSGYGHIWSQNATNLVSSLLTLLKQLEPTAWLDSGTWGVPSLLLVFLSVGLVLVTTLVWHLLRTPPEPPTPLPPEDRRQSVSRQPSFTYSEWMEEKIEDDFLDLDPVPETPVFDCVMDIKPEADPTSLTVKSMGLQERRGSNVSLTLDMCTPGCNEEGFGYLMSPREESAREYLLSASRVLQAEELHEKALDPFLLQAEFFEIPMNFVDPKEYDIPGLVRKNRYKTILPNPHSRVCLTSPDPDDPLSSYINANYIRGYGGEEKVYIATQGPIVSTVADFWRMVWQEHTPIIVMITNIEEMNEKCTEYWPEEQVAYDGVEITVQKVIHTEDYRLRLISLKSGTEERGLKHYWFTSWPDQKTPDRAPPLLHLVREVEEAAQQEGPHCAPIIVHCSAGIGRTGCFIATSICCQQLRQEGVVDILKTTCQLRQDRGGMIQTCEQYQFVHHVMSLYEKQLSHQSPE
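Material: STEP (striatal-enriched tyrosine phosphatase) enzyme, cell-free | Medium: 50 mM Bis-Tris pH 6.0 with 2.5 mM DTT and 0.005% Tween 20 | Read-out: Percent inhibition scaled to no-enzyme and uninhibited-enzyme controls, plate-pattern corrected | Signal: Fluorescence read at 480 nm ex / 540 nm em | Times: 20 min reaction, room temperature, in the dark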
DNMT1 block: human DNMT1 methyltransferase inhibitors, primary screen, biochemical, molecular beacon, fluorescence, HinP1I cleavage, uHTS; DNA (cytosine-5)-methyltransferase 1 (Homo sapiens), P26358; inhibition (reported as % activation of signal), % at 10 µM; 0.83% of 360,000 active; in the data active means inhibition above about 50%
SUMO1-SIM PPI: modulators of SUMO1 protein-protein interactions, primary screen, biochemical, uHTS; Small ubiquitin-related modifier 1 (Homo sapiens), P63165; SUMO1 binding to a labelled peptide, TR-FRET, 1 h; inhibition, % at 20 µM; 0.33% of 360,000 active; AID 602429, 2012; in the data active means inhibition above about 37%
Scp1 inh: Scp-1 phosphatase inhibitors, primary screen, biochemical, colorimetric, uHTS | Carboxy-terminal domain RNA polymerase II polypeptide A small phosphatase 1 (Homo … | Recombinant Scp1, phosphopeptide, malachite green phosphate absorbance | inhibition, % at 20 µM | 0.88% of 340,000 active | AID 493091, 2011;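 active means inhibition above about 50% at 20 µM, limit read from the data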;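 further: plate controls were DMSO wells with enzyme for no effect and wells lacking enzyme for full effect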
Target sequence (Q9GZU7 76-261 limits assumed): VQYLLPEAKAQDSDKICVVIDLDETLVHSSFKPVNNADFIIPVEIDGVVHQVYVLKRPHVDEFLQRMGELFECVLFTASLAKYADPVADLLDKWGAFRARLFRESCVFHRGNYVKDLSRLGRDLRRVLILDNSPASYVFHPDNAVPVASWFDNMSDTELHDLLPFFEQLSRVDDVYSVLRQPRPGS
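Incubation: 45 min enzyme reaction at room temperature / System: truncated SCP-1 phosphatase (76-261aa) / Reagent: Phospho 17-mer peptide substrate / Buffer or medium: Acidic Tris acetate buffer with magnesium and detergent / Signal: absorbance at 630 nm / Doses: one concentration, 20 µM, with 1.0% DMSO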
GRK2 CP1: GRK2 aptamer-displacing inhibitors, retest, confirmation, biochemical, cherry pick 1, bead flow cytometry; 4% of 2,000 active; aptamer displacement, % at 10 µM; shares compounds with GRK2 inh; AID 504451, 2011; bead-bound GRK2, FAM-aptamer displacement;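 active means aptamer displacement above 40%, near three times the noise of non-fluorescent compounds, on plates passing quality checks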;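 further: negative values mostly reflect intrinsic compound fluorescence rather than true enhancement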
Aptamer quench: counter-screen for GRK2 aptamer inhibitors: fluorescent aptamer quenchers; AID 504521; 110 tested, under 10 active; shares compounds with GRK2 inh; Fluorescent RNA aptamer beads, quenching, flow cytometry; stronger effect = higher value; fluorescence change (kMESF span), kMESF (test concentration not listed);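 active means compounds whose bead fluorescence drops by more than 37 kMESF across the dose range, marking them as dye quenchers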
FAM quench CP1: counter-screen for GRK2 aptamer inhibitors: fluorescent aptamer quenchers. shares compounds with GRK2 inh. Carboxyfluorescein RNA aptamer on beads, flow cytometry quenching; stronger effect = lower value. fluorescence response (% of DMSO), % at 10 µM. 2,000 tested, under 10 active. AID 504580;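 active means compounds that quench the bead-bound fluorescent RNA probe, cutting fluorescence to under half of the solvent control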;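 further: counterscreen run without GRK2 so only probe quenching by compound is measured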
Aptamer quench3: fluorescence quenching of FAM-labeled RNA aptamer, dose response, artefact control for GRK2 aptamer inhibitor project, biochemical, flow cytometry, cherry pick 2; Streptavidin beads; 25 tested, under 10 active; AID 504819, 2011; change in fluorescence (kMESF span), kMESF (concentration not given with the values); shares compounds with GRK2 inh;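 active means compounds quenching the bead-bound labeled aptamer, with fluorescence dropping by more than 37 kMESF over the dose range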
FAM quench PS1: quenchers of FAM-labeled RNA aptamer fluorescence, dose response, artefact control for GRK2 aptamer binding project, biochemical, powder set 1, flow cytometry. shares compounds with GRK2 inh. Bead-bound FAM RNA aptamer fluorescence quenching; stronger effect = lower value. fluorescence ratio to DMSO, % at 11.1 µM. 35 tested, under 10 active. AID 588496, 2011;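 active means compounds that dim the fluorescent label, raw bead signal shifting by over 33 units between lowest and highest dose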
Starred values were filed as active, the others as inactive; / = not tested or not shown. Most compounds without a hit are left out; they make up all but 2.2% or so of the library.

SMILES | GRK2 inh | LMPTP block | STEP block | DNMT1 block | SUMO1-SIM PPI | Scp1 inh | GRK2 CP1 | FAM quench CP1 | others
CC1=C(/C=C/C(C)=C/C=C/C(C)=C/CO)C(C)(C)CCC1 | 86* | 0 | -1 | -18 | 6 | 7 | 5 | 102
CCC(/C=C1\Sc2ccc(OC)cc2N1CC)=C\c1sc2ccc(OC)cc2[n+]1CCCS(=O)(=O)[O-] | 91* | 2 | 4 | -3 | 2 | 6 | 85* | 108 | Aptamer quench=1.7
Cc1ccnc(NC(=O)CCS(=O)(=O)c2ccccc2)c1 | 14 | 1 | 2 | 18 | 4 | 19 | 8 | 97
Cc1noc(C)c1C(=O)OC(C)C(=O)c1ccc(C(C)(C)C)cc1 (stereo unspecified) | / | 0 | -1 | 1 | 1 | / | / | /
COc1cc2c(cc1[N+](=O)[O-])-c1ccc([N+](=O)[O-])cc1C2=NNC(N)=S | / | 32 | 2 | -5 | -8 | / | / | /
CC(C)CNC(=S)N1CCN(C(c2ccccc2)c2ccccc2)CC1 | 1 | 1 | 3 | 0 | 1 | -8 | / | /
Cc1ccccc1NC(=O)CCS(=O)(=O)c1ccc(Br)s1 | 67* | 0 | 5 | 25 | 15 | 46 | 38 | 100 | Aptamer quench=12;FAM quench PS1=95
Cc1nnc(SCc2c(Cl)cccc2Cl)n(N)c1=O | 61* | -1 | -1 | -3 | 4 | -1 | 4 | 95
O=C(c1ccccc1)c1c2c(cc3sc4ccccc4[n+]13)-c1cccc3cccc-2c13 | 76* | 69* | 3 | 58* | -18 | -4 | 70* | 110 | Aptamer quench=-5.5
COc1cc(NC(C)CCCN)c2nc(C)ccc2c1Oc1ccc(F)cc1 (stereo unspecified) | / | -1 | 6 | -14 | -42 | / | / | /
COC(=O)c1ccc(NC(=O)CCS(=O)(=O)c2ccc(Br)cc2)cc1 | 58* | -2 | 3 | 29 | 12 | 47 | 34 | 101 | Aptamer quench=16;Aptamer quench3=0.7;FAM quench PS1=103
Cc1ccc2nc(-c3ccco3)c(CC3CCCCC3)n2c1 | / | 0 | -1 | 1 | 0 | / | / | /
COc1ccc(CNC(=O)CCS(=O)(=O)c2ccc(Br)cc2)cc1 | 89* | 0 | 8 | 42 | 33 | 46 | 38 | 102 | Aptamer quench=8.5;Aptamer quench3=1.8;FAM quench PS1=103
Cc1cc(C)cc(Nc2c(F)c(F)c(F)c(F)c2C(=O)O)c1 | 89* | 5 | 3 | 6 | 0 | -4 | -2 | 89
Cc1ccc2c(CC(=O)OCc3csc(C)n3)coc2c1 | 0 | -2 | 2 | -2 | -1 | 1 | / | /
COc1ccc(OC)c(-c2nn(-c3ccccc3)cc2C(=O)NC2(C)CCS(=O)(=O)C2)c1 (stereo unspecified) | / | -1 | -4 | -1 | 13 | / | / | /
CC(C)C[C@H]1CNC(=O)C(=O)N1CC1CCN(CC2CCC(C)CC2)CC1 (stereo partly specified) | / | -1 | 0 | 1 | -1 | / | / | /
O=C(COC(=O)c1cccc(OC(F)F)c1)Nc1ncccn1 | 39 | 1 | -2 | 1 | 2 | 33 | 10 | 96
Cc1cc(C)c2c(=O)n3c(nc2c1)C(CC(C)C)NC(=O)c1cccnc1-3 (stereo unspecified) | / | -1 | 1 | 5 | -1 | / | / | /
CC1(C(=O)NS(=O)(=O)c2cccc(C#N)c2)CCN1C(=O)c1ccc(C2CCCCC2)cc1 (stereo unspecified) | / | 0 | -4 | 4 | 5 | / | / | /
CNS(=O)(=O)c1ccc(CNC[C@H]2O[C@@H](n3cc(C)c(=O)[nH]c3=O)C[C@@H]2O)cc1 | / | -2 | 0 | 0 | 0 | / | / | /
Cc1nnc(NC(=O)CCS(=O)(=O)c2ccccc2)s1 | 9 | 1 | 4 | 17 | 2 | 14 | 2 | 100
Cc1ccc(S(=O)(=O)NCc2ccc3c(c2)cc(C)n3C)cc1 | 21 | 15 | -1 | 17 | -14 | -11 | / | /
Cc1csc(CNc2ncnc3ccc(-c4ccoc4)cc23)c1 | 49* | 2 | 0 | -4 | -5 | 2 | -2 | 100
CC(C)Cn1nc(C(=O)Nc2nnc(C3CC3)s2)c2ccccc2c1=O | 1 | 0 | -2 | 1 | -1 | -3 | / | /
SMILES | GRK2 inh | LMPTP block | STEP block | DNMT1 block | SUMO1-SIM PPI | Scp1 inh | GRK2 CP1 | FAM quench CP1 | others
CCOC(=O)[C@]12CCC=C1N(Cc1ccco1)C(=O)[C@H](CC(=O)NCCc1ccccc1OC)C2 | / | 0 | / | / | 6 | / | / | /
CCOC(=O)C1CCN(CC(=O)Nc2c(C(=O)OC)[nH]c3cccc(C)c23)CC1 | 54* | 0 | 2 | 0 | 0 | -8 | -4 | 98
O=C(CCCCCN1C(=O)[C@@H]2Cc3ccccc3CN2C1=O)Nc1cccc(F)c1 | 0 | 0 | 0 | 1 | -6 | -9 | 3 | 96
COc1ccc(N2C(=O)c3ccccc3NC(=O)C2C(=O)NCCc2ccccc2F)cc1 (stereo unspecified) | / | 0 | / | / | 1 | / | / | /
Cc1cc2oc(C(=O)NCCc3ccc(S(N)(=O)=O)cc3)cc(=O)c2cc1C | 0 | -1 | -3 | 15 | 6 | -9 | / | /
C/C(=N\OCc1ccc(C#N)cc1)c1ccc(S(=O)(=O)N(C)C)cc1 | 47* | 0 | 0 | -1 | 1 | -26 | 1 | 96

High-throughput results (PubChem BioAssay)
